In ChEMBL document CHEMBL1145811, “Synthesis and antibacterial activity of a novel series of acylides: 3-O-(3-pyridyl)acetylerythromycin A derivatives” (J Med Chem, 2003):
Converted amounts (≈) assume the structure as drawn.

Columns and labels:
Format in all cases: functional
Haemophilus influenzae [1] = assay: In vitro minimum inhibitory concentration for antibacterial activity against Haemophilus influenzae ATCC 43095 (ampicillin-susceptible strain that does not produce beta-lactamase)
Summary of the method: (§1)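 Agar dilution MIC determined by the Japan Society of Chemotherapy standard method for aerobic bacteria.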

Streptococcus pneumoniae [2] = assay: In vitro minimum inhibitory concentration for antibacterial activity against Streptococcus pneumoniae 210 (efflux-resistant strain encoded by the mef(A) gene); summary of the method: as §1
Staphylococcus aureus [3] = assay: In vitro minimum inhibitory concentration for antibacterial activity against Staphylococcus aureus SR138 (constitutively MLSb-resistant strain encoded by the erm(A) gene); summary of the method: as §1
Streptococcus pneumoniae [4] = assay: In vitro minimum inhibitory concentration for antibacterial activity against erythromycin-susceptible strain Streptococcus pneumoniae IID553
Summary of the method: (§2)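 MIC by agar dilution following the Japan Society of Chemotherapy standard method for aerobic bacteria. S. aureus 209P-JC and S. pneumoniae IID553 are erythromycin-susceptible strains.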

Streptococcus pneumoniae [5] = assay: In vitro minimum inhibitory concentration for antibacterial activity against Streptococcus pneumoniae 211 (MLSb-resistant strain encoded by the erm(B) gene); summary of the method: as §1
Staphylococcus aureus [6] = assay: In vitro minimum inhibitory concentration for antibacterial activity against Staphylococcus aureus B1 (inducibly MLSb-resistant strain encoded by the erm(C) gene); summary of the method: as §1
Haemophilus influenzae [7] = assay: In vitro minimum inhibitory concentration for antibacterial activity against Haemophilus influenzae ATCC 33533 (ampicillin-resistant strain that produces beta-lactamase); summary of the method: as §1
Staphylococcus aureus [8] = assay: In vitro minimum inhibitory concentration for antibacterial activity against erythromycin-susceptible strain Staphylococcus aureus […]; summary of the method: as §2

SMILES | MIC (Haemophilus influenzae [1]) | MIC (Streptococcus pneumoniae [2]) | MIC (Staphylococcus aureus [3]) | MIC (Streptococcus pneumoniae [4]) | MIC (Streptococcus pneumoniae [5]) | MIC (Staphylococcus aureus [6]) | MIC (Haemophilus influenzae [7]) | MIC (Staphylococcus aureus [8])
CC[C@H]1OC(=O)[C@H](C)[C@@H](OC(=O)Cc2ccccc2)[C@H](C)[C@@H](O[C@@H]2O[C@H](C)C[C@H](N(C)C)[C@H]2O)[C@@](C)(OC)C[C@@H](C)C(=O)[C@H](C)[C@@H](O)[C@]1(C)O | 100 µg/mL (≈ 141 µM) | 0.78 µg/mL (≈ 1.1 µM) | > 100 µg/mL | 0.78 µg/mL (≈ 1.1 µM) | > 100 µg/mL | 6.25 µg/mL (≈ 8.83 µM) | 100 µg/mL (≈ 141 µM) | 1.56 µg/mL (≈ 2.2 µM)
CC[C@H]1OC(=O)[C@H](C)[C@@H](OC(=O)Cc2ccccn2)[C@H](C)[C@@H](OC2O[C@H](C)C[C@H](N(C)C)[C@H]2O)[C@@](C)(OC)C[C@@H](C)C(=O)[C@H](C)[C@@H](O)[C@]1(C)O (stereo partly drawn) | 50 µg/mL (≈ 70.5 µM) | 0.39 µg/mL (≈ 0.55 µM) | > 100 µg/mL | 0.39 µg/mL (≈ 0.55 µM) | > 100 µg/mL | 1.56 µg/mL (≈ 2.2 µM) | 25 µg/mL (≈ 35.3 µM) | 1.56 µg/mL (≈ 2.2 µM)
CC[C@H]1OC(=O)[C@H](C)[C@@H](OC(=O)Cc2cccnc2)[C@H](C)[C@@H](OC2O[C@H](C)C[C@H](N(C)C)[C@H]2O)[C@@](C)(OC)C[C@@H](C)C2=NCCN3C(=O)O[C@@]1(C)[C@H]3[C@H]2C (stereo partly drawn) | 6.25 µg/mL (≈ 8.24 µM) | 0.2 µg/mL (≈ 0.264 µM) | > 100 µg/mL | 0.05 µg/mL (≈ 0.0659 µM) | > 100 µg/mL | 0.39 µg/mL (≈ 0.514 µM) | 3.13 µg/mL (≈ 4.12 µM) | 0.2 µg/mL (≈ 0.264 µM)
CC[C@H]1OC(=O)[C@H](C)[C@@H](OC(=O)Cc2ccncc2)[C@H](C)[C@@H](OC2O[C@H](C)C[C@H](N(C)C)[C@H]2O)[C@@](C)(OC)C[C@@H](C)C(=O)[C@H](C)[C@@H](O)[C@]1(C)O (stereo partly drawn) | 50 µg/mL (≈ 70.5 µM) | 0.39 µg/mL (≈ 0.55 µM) | > 100 µg/mL | 0.39 µg/mL (≈ 0.55 µM) | > 100 µg/mL | 1.56 µg/mL (≈ 2.2 µM) | 50 µg/mL (≈ 70.5 µM) | 0.78 µg/mL (≈ 1.1 µM)
CC[C@H]1OC(=O)[C@H](C)[C@@H](OC(=O)Cc2cccnc2)[C@H](C)[C@@H](OC2O[C@H](C)C[C@H](N(C)C)[C@H]2O)[C@@](C)(O)C[C@@H](C)[C@H](O)[C@H](C)[C@@H](O)[C@]1(C)O (stereo partly drawn) | 12.5 µg/mL (≈ 17.9 µM) | 0.78 µg/mL (≈ 1.12 µM) | > 100 µg/mL | 0.78 µg/mL (≈ 1.12 µM) | > 100 µg/mL | 6.25 µg/mL (≈ 8.97 µM) | 12.5 µg/mL (≈ 17.9 µM) | 3.13 µg/mL (≈ 4.49 µM)
CC[C@H]1OC(=O)[C@H](C)[C@@H](OC(=O)Cc2ccccn2)[C@H](C)[C@@H](OC2O[C@H](C)C[C@H](N(C)C)[C@H]2O)[C@@]2(C)C[C@@H](C)[C@H](OC(=O)O2)[C@H](C)[C@H]2OC(=O)O[C@@]21C (stereo partly drawn) | 6.25 µg/mL (≈ 8.35 µM) | 0.2 µg/mL (≈ 0.267 µM) | > 100 µg/mL | 0.05 µg/mL (≈ 0.0668 µM) | 100 µg/mL (≈ 134 µM) | 0.78 µg/mL (≈ 1.04 µM) | 6.25 µg/mL (≈ 8.35 µM) | 0.2 µg/mL (≈ 0.267 µM)
CC[C@H]1OC(=O)[C@H](C)[C@@H](O)[C@H](C)[C@@H](OC2O[C@H](C)C[C@H](N(C)C)[C@H]2O)[C@@]2(C)C[C@@H](C)[C@H](OC(=O)O2)[C@H](C)[C@H]2OC(=O)O[C@@]21C (stereo partly drawn) | 50 µg/mL (≈ 79.4 µM) | 1.56 µg/mL (≈ 2.48 µM) | > 100 µg/mL | 0.78 µg/mL (≈ 1.24 µM) | > 100 µg/mL | > 100 µg/mL | 100 µg/mL (≈ 159 µM) | 12.5 µg/mL (≈ 19.8 µM)
CC[C@H]1OC(=O)[C@H](C)[C@@H](OC(=O)Cc2cccnc2)[C@H](C)[C@@H](OC2O[C@H](C)C[C@H](N(C)C)[C@H]2O)[C@@](C)(O)C[C@@H](C)/C(=N\O)[C@H](C)[C@@H](O)[C@]1(C)O (stereo partly drawn) | 12.5 µg/mL (≈ 17.6 µM) | 0.78 µg/mL (≈ 1.1 µM) | > 100 µg/mL | 0.39 µg/mL (≈ 0.549 µM) | > 100 µg/mL | 1.56 µg/mL (≈ 2.2 µM) | 12.5 µg/mL (≈ 17.6 µM) | 1.56 µg/mL (≈ 2.2 µM)
CC[C@H]1OC(=O)[C@H](C)[C@@H](OC(=O)c2cccc(OC)c2)[C@H](C)[C@@H](OC2O[C@H](C)C[C@H](N(C)C)[C@H]2O)[C@@](C)(OC)C[C@@H](C)C(=O)[C@H](C)[C@@H](O)[C@]1(C)O (stereo partly drawn) | > 100 µg/mL | 1.56 µg/mL (≈ 2.15 µM) | > 100 µg/mL | 1.56 µg/mL (≈ 2.15 µM) | > 100 µg/mL | 50 µg/mL (≈ 69.1 µM) | 100 µg/mL (≈ 138 µM) | 25 µg/mL (≈ 34.5 µM)
CC[C@H]1OC(=O)[C@H](C)[C@@H](OC(=O)Cc2cccnc2)[C@H](C)[C@@H](OC2O[C@H](C)C[C@H](N(C)C)[C@H]2O)[C@@](C)(O)C[C@@H](C)C(=O)[C@H](C)[C@H]2OC(=O)O[C@@]21C (stereo partly drawn) | 3.13 µg/mL (≈ 4.34 µM) | 0.2 µg/mL (≈ 0.277 µM) | > 100 µg/mL | 0.05 µg/mL (≈ 0.0694 µM) | > 100 µg/mL | 0.39 µg/mL (≈ 0.541 µM) | 3.13 µg/mL (≈ 4.34 µM) | 0.2 µg/mL (≈ 0.277 µM)
CC[C@H]1OC(=O)[C@H](C)[C@@H](OC(=O)Cc2ccc(OC)cc2)[C@H](C)[C@@H](OC2O[C@H](C)C[C@H](N(C)C)[C@H]2O)[C@@](C)(OC)C[C@@H](C)C(=O)[C@H](C)[C@@H](O)[C@]1(C)O (stereo partly drawn) | 100 µg/mL (≈ 136 µM) | 0.78 µg/mL (≈ 1.06 µM) | > 100 µg/mL | 0.78 µg/mL (≈ 1.06 µM) | > 100 µg/mL | 12.5 µg/mL (≈ 16.9 µM) | 50 µg/mL (≈ 67.8 µM) | 1.56 µg/mL (≈ 2.11 µM)
